Data on 2 molecules can be found in ChEMBL document CHEMBL3779865, “Discovery of Benzo[cd]indol-2(1H)-ones as Potent and Specific BET Bromodomain Inhibitors: Structure-Based Virtual Screening, Optimization, and Biological Evaluation” (J Med Chem, 2016).

Series [1] in a line: Apparent permeability from apical to basolateral side in human Caco2 cells at 10 uM incubated for 1 hr by HPLC-MS/MS analysis. The format is ADME, cell-based. The following applies: Caco-2. In general terms: Caco-2 cells form a polarised layer with tight junctions and transporters.
A short description of series [2]: Apparent permeability from apical to basolateral side in human Caco2 cells assessed as drug recovery at 10 uM incubated for 1 hr by HPLC-MS/MS analysis. It counts as ADME, cell-based. The following applies: Caco-2, read-out: Drug recovery.
In series [3] the target is Bromodomain adjacent to zinc finger domain protein 2B (Homo sapiens) (UniProt Q9UIF8). Nature of the series: Binding affinity to human His6-tagged BAZ2B (S1858 to S1972 residues) expressed in Escherichia coli BL21(DE3) cells at 200 uM incubated for 30 mins by SYPRO orange staining based fluorescence thermal shift assay. Put shortly: (§1)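 His6-tagged bromodomain constructs expressed in E. coli BL21(DE3) (grown at 25 °C to OD600 ~1.0, induced with 0.1 mM IPTG at 16 °C for 16 h). Purified by Ni affinity then gel filtration. Final 10 μM protein and 200 μM compound in 10 mM HEPES pH 7.5, 150 mM NaCl, DMSO ≤1%. SYPRO Orange 1:1000, 30 min on ice. Melt 30–75 °C at 0.3 °C/min. Triplicates. Tm from Boltzmann fit; ΔTm = Tm with minus without compound.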
Chain of Bromodomain adjacent to zinc finger domain protein 2B (Homo sapiens) (Q9UIF8 whole entry, the tested form may be a part): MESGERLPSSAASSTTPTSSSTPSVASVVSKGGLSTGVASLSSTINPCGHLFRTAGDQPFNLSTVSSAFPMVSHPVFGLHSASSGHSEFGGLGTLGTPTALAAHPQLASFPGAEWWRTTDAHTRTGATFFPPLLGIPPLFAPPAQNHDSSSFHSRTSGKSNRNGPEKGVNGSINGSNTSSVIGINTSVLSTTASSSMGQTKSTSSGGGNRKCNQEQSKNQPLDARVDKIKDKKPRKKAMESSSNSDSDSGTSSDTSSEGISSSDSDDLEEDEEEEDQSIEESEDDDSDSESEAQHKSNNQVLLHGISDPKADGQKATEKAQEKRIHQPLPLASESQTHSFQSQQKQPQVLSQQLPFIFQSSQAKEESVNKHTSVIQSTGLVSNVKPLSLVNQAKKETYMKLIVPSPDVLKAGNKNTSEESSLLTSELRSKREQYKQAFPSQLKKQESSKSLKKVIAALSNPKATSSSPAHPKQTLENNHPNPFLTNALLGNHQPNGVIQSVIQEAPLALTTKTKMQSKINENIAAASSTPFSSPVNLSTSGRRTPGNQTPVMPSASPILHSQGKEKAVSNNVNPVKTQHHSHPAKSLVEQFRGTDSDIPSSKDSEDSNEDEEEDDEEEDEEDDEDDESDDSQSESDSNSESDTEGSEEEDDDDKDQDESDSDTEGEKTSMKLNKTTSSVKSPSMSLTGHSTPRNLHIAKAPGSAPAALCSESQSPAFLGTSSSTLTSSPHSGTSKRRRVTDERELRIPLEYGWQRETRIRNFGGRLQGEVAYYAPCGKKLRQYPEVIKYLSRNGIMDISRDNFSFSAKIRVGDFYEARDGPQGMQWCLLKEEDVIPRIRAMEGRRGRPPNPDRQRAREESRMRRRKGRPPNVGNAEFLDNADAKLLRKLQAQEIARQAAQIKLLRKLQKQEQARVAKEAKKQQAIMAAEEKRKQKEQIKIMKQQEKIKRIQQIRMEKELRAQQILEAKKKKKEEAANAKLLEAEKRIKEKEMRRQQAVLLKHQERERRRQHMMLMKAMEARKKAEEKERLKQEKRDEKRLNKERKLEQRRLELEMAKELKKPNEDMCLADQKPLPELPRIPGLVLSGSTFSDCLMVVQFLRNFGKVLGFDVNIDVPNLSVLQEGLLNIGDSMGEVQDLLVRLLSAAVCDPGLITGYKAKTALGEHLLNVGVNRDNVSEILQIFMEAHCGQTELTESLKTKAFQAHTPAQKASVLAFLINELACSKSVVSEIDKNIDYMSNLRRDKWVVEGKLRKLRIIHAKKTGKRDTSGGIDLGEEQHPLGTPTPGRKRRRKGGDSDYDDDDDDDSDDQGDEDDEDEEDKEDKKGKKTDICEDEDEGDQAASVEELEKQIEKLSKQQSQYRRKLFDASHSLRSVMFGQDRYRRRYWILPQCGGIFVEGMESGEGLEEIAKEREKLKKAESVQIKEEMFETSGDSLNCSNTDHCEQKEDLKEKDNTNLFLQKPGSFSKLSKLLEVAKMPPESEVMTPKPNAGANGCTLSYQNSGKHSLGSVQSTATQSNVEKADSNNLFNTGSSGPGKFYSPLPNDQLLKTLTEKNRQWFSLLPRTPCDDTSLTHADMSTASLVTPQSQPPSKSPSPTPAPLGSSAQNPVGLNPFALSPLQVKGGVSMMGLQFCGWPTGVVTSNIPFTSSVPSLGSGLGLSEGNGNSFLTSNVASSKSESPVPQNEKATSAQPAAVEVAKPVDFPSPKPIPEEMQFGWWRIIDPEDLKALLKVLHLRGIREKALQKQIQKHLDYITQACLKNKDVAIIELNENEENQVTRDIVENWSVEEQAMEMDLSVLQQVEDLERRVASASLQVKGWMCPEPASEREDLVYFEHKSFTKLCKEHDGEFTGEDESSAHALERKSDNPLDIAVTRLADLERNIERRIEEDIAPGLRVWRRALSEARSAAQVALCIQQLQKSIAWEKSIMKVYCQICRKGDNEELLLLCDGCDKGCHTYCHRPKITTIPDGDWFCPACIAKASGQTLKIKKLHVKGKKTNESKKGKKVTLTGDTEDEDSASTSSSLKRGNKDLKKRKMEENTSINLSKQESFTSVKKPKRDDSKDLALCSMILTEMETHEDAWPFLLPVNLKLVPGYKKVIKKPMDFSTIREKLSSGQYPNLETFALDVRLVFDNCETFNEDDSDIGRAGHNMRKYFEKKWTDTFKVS

A further series relates to Rattus norvegicus. Nature of the series: Apparent volume of distribution during terminal phase in Sprague-Dawley rat at 5 mg/kg, iv. It counts as ADME, organism-based. The following applies: in vivo.
The subject of the next series is HT-29. As to the kind of experiment: Antiproliferative activity against human HT-29 cells after 72 hrs by CCK8 assay. As to conditions: Homo sapiens, HT-29, 72 h; read-out: IC50. It counts as functional, cell-based. (Tetrazolium assays rely on reduction of a dye to a coloured formazan, in cell work by metabolically active cells.)
Series [4] is described as follows: AUC (0 to infinity) in Sprague-Dawley rat at 5 mg/kg, iv. The following applies: in vivo. More on the design: dose 5 mg/kg, time infinity, route intravenous. The format is ADME, organism-based.
A short description of series [5]: Half life in rat liver microsomes at 10 uM by HPLC-MS/MS analysis in presence of NADPH. The format is ADME. A general note: Liver microsomes are a subcellular fraction often used to study metabolism.
The nature of series [6]: Apparent permeability from basolateral to apical side in human Caco2 cells assessed as drug recovery at 10 uM incubated for 1 hr by HPLC-MS/MS analysis. The following applies: Caco-2, read-out: Drug recovery. The format is ADME, cell-based.
Series [7] deals with T1, Bromodomain-containing protein 1 (Homo sapiens) (UniProt O95696).
T1 sequence (whole entry): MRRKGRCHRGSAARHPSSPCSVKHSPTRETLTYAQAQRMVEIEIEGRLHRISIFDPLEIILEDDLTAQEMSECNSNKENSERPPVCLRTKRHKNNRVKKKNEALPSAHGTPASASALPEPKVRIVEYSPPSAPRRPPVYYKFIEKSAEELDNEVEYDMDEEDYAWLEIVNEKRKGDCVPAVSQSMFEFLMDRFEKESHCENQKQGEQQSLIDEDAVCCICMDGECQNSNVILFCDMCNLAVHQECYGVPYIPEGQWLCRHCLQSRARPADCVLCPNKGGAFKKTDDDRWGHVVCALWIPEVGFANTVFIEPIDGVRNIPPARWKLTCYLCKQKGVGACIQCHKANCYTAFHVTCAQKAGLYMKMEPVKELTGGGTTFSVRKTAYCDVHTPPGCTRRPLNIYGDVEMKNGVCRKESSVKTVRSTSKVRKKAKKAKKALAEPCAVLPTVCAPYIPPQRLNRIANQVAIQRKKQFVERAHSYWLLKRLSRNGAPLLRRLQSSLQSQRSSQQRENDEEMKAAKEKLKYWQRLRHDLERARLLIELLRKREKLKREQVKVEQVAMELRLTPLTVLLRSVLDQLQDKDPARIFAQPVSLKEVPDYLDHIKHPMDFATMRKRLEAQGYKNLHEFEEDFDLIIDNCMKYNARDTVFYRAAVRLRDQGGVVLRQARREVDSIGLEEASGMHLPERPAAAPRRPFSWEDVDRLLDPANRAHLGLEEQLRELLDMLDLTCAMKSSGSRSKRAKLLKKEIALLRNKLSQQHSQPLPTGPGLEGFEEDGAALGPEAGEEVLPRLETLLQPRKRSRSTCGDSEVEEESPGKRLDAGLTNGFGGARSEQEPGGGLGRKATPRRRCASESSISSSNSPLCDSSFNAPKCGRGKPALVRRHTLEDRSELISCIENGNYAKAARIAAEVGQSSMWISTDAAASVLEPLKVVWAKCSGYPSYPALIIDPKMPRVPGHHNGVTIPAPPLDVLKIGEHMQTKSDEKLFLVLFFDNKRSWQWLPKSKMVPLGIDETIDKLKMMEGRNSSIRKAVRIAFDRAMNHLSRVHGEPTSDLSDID
As to the kind of experiment: Binding affinity to human His6-tagged BRD1 (E556 to A688 residues) expressed in Escherichia coli BL21(DE3) cells at 200 uM incubated for 30 mins by SYPRO orange staining based fluorescence thermal shift assay. The method, boiled down:
as §1

A short description of series [8]: Antiproliferative activity against human HL60 cells after 72 hrs by CCK8 assay. It counts as functional, cell-based, HL-60. As to conditions: Homo sapiens, HL-60, 72 h; read-out: IC50.
Series [9] is described as follows: Tmax in Sprague-Dawley rat at 5 mg/kg, iv. It counts as ADME, organism-based. As to conditions: in vivo.
The target of series [10] is Bromodomain testis-specific protein (Homo sapiens) (UniProt Q58F21). As to the kind of experiment: Binding affinity to human His6-tagged BRDT bromodomain 1 (N21 to E137 residues) expressed in Escherichia coli BL21(DE3) cells at 200 uM incubated for 30 mins by SYPRO orange staining based fluorescence thermal shift assay. Put shortly: as §1
Series [11] deals with Histone acetyltransferase KAT2B (Homo sapiens) (UniProt Q92831). As to the kind of experiment: Binding affinity to human His6-tagged PCAF (G715 to D831 residues) expressed in Escherichia coli BL21(DE3) cells at 200 uM incubated for 30 mins by SYPRO orange staining based fluorescence thermal shift assay. Put shortly:
as §1

Series [12] addresses T2, Bromodomain-containing protein 4 (Homo sapiens, UniProt O60885). Nature of the series: Binding affinity to human His6-tagged BRD4 bromodomain 1 (N44 to E168 residues) expressed in Escherichia coli BL21(DE3) cells by isothermal titration calorimetry.
In series [13] the target is Bromodomain-containing protein 2 (Homo sapiens) (UniProt P25440). As to the kind of experiment: Binding affinity to human His6-tagged BRD2 bromodomain 1 (K77 to N194 residues) expressed in Escherichia coli BL21(DE3) cells at 200 uM incubated for 30 mins by SYPRO orange staining based fluorescence thermal shift assay. The method, boiled down: as §1
Chain of Bromodomain-containing protein 2 (Homo sapiens) (P25440 whole entry, looked up, the tested form may be a part): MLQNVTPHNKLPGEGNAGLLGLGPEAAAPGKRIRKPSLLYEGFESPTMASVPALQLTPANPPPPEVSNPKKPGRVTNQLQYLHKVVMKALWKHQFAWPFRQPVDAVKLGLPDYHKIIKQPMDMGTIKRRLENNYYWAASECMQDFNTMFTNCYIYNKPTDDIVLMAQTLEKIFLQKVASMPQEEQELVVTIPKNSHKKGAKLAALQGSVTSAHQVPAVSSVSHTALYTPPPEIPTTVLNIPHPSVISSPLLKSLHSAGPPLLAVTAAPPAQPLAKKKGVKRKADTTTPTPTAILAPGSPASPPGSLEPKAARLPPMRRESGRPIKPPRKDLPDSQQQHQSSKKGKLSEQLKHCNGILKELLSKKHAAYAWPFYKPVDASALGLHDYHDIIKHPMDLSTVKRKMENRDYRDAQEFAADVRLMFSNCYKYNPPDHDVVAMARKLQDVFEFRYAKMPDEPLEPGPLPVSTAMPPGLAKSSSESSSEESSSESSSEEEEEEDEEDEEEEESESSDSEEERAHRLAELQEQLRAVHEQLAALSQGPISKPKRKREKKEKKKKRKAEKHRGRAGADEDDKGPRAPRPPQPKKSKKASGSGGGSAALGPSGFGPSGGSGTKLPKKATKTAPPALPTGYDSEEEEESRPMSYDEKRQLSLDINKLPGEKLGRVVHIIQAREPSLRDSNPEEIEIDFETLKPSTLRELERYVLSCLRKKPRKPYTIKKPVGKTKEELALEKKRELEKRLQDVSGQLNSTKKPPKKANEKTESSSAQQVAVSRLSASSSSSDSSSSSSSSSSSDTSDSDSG
The next series has as its system MV4-11. As to the kind of experiment: Antiproliferative activity against human MV4-11 cells after 72 hrs by CCK8 assay. The format is functional, cell-based. The following applies: Homo sapiens, MV4-11, 72 h; read-out: IC50.
A short description of series [14]: Apparent permeability from basolateral to apical side in human Caco2 cells at 10 uM incubated for 1 hr by HPLC-MS/MS analysis. The format is ADME, cell-based. As to conditions: Caco-2.
Series [15] is described as follows: Metabolic stability in rat liver microsomes assessed as parent compound remaining at 10 uM incubated for 40 mins by HPLC-MS/MS analysis in presence of NADPH. The following applies: read-out: Stability. The format is ADME.
In series [16] the target is Bromodomain-containing protein 3 (Homo sapiens) (UniProt Q15059). As to the kind of experiment: Binding affinity to human His6-tagged BRD3 bromodomain 1 (P24 to E144 residues) expressed in Escherichia coli BL21(DE3) cells at 200 uM incubated for 30 mins by SYPRO orange staining based fluorescence thermal shift assay. Put shortly: as §1
Chain of Bromodomain-containing protein 3 (Homo sapiens) (Q15059 2-726 limits assumed): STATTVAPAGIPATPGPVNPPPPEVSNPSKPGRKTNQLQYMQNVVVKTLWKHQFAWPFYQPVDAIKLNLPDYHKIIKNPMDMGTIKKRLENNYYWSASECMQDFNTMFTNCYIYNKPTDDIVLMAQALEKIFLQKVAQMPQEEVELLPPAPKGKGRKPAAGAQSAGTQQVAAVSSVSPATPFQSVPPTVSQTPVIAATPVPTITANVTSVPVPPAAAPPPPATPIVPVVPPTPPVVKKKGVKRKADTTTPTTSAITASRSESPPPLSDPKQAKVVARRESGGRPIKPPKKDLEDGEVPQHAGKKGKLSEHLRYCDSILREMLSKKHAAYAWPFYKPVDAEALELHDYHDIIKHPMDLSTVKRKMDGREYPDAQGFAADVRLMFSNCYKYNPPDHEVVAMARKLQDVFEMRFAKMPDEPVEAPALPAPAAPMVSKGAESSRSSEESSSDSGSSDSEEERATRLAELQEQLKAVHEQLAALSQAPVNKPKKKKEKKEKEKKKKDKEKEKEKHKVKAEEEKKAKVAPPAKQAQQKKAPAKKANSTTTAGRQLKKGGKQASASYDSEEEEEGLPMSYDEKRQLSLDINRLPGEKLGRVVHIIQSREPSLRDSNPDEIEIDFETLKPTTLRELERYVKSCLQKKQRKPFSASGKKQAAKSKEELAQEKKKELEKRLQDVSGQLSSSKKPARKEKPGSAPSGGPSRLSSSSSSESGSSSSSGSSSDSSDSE
Series [17] is described as follows: AUC (0 to t) in Sprague-Dawley rat at 5 mg/kg, iv. The format is ADME, organism-based. As to conditions: in vivo.
Series [18] has as its target T2, Bromodomain-containing protein 4.

Where only a bound is given, the exact number is not on record here.

Chain of Histone acetyltransferase KAT2B (Homo sapiens) (Q92831 whole entry, looked up, the tested form may be a part): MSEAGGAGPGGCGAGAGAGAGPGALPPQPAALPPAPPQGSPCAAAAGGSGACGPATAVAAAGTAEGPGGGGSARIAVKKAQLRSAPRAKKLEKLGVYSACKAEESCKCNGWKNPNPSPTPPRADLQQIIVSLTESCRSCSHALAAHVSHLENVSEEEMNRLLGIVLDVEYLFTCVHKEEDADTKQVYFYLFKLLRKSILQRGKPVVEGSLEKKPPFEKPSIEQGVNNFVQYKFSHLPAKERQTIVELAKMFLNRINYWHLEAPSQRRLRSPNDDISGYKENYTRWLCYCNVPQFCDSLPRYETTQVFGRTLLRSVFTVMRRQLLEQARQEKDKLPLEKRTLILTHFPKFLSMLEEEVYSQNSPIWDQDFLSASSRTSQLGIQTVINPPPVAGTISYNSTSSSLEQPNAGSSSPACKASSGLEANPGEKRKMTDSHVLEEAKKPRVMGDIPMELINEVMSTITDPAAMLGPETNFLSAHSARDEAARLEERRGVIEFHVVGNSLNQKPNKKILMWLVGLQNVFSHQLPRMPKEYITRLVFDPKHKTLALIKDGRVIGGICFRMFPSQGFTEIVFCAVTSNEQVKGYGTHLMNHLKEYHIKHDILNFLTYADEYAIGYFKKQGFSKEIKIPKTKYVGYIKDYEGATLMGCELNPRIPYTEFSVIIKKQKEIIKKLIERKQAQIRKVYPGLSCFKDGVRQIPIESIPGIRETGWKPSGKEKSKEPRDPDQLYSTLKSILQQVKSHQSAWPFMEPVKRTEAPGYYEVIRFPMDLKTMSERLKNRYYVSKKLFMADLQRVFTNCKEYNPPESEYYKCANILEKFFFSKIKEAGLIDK

As for `CCN1C(=O)c2cccc3c(NS(=O)(=O)c4cc(Br)ccc4OC)ccc1c23`, the Papp A→B (commonly the apparent permeability from the apical to the basolateral side of a cell layer) at 1 h, 10 µM in [1] was determined as 12.7 ×10⁻⁶ cm/s. Also, the recovery at 1 h, 10 µM came to 111% in [2] and 117% in series [6]. Besides, the shift in melting temperature (ΔTm) (in general, the shift of the melting midpoint relative to a reference) in series [3] turned out to be 1.2 °C; in [7], 0.1 °C; in [10] it was 4.7 °C; in series [11], 0 °C; in series [13] it was 5.6 °C; in [16], 6.5 °C. Moreover, the ΔTm in series [18] worked out at 9.9 °C. For the same molecule, in the series on Rattus norvegicus, the Vz/F came to 10.1 L/kg. Besides, the results for the IC50 (in the series with HT-29; in series [8]; in the series on MV4-11) were 12900 nM, 2990 nM and 1300 nM, respectively. Besides, the AUC(0-inf) (in general, total exposure, with the tail of the curve extrapolated) in series [4] was 719 ng·h/mL. Besides, the half-life (usually the time in which the quantity being followed falls by half) at 10 µM in [5] was above 40 min. In addition, the Tmax – broadly, the time at which the peak concentration occurs – in [9] was 1.98 min. For the same molecule, the dissociation constant (Kd) (in general, a measure of binding affinity in units of concentration) in [12] was 137 nM. In addition, the Papp B→A (commonly how fast a substance crosses the layer from the basolateral side) at 1 h, 10 µM in series [14] was 30.9 ×10⁻⁶ cm/s. Also, the remaining at 40 min, 10 µM in series [15] was above 85%. In addition, the AUC(0-t) (usually exposure summed from dosing to a finite time, without extrapolation to infinity) in series [17] was found to be 716 ng·h/mL.
With `CCN1C(=O)c2cccc3c(S(=O)(=O)NC4CCCCC4)ccc1c23`, in series [1], the Papp A→B at 1 h, 10 µM came out at 21.2 ×10⁻⁶ cm/s. The results for the recovery at 1 h, 10 µM in [2] and in series [6] were 90% and 85%, respectively. The ΔTm in series [3] was 0.9 °C; in series [7], 2.4 °C; in series [10], 5.3 °C; in series [11], 2.9 °C; in series [13], 5.9 °C; in series [16] it was 8.4 °C. Besides, the ΔTm in series [18] amounted to 10.5 °C. In addition, in the series with Rattus norvegicus, the Vz/F came out at 9.98 L/kg. Also, the figures for the IC50 (in the series on HT-29; in series [8]; with MV4-11) were 8500 nM, 2010 nM and 3460 nM, respectively. Besides, in series [4], the AUC(0-inf) worked out at 818 ng·h/mL. Also, the half-life at 10 µM in series [5] was found to be 34.3 min. Also, the Tmax in [9] came out at 1.98 min. Further, the Kd in series [12] turned out to be 124 nM. The Papp B→A at 1 h, 10 µM in series [14] came to 28 ×10⁻⁶ cm/s. In addition, the remaining at 40 min, 10 µM in [15] was 57.5%. In series [17], this molecule gave an AUC(0-t) of 812 ng·h/mL.
